We go through one compound from ChEMBL document CHEMBL3352437, “Novel 3,5-bis(arylidene)-4-oxo-1-piperidinyl dimers: structure-activity relationships and potent antileukemic and antilymphoma cytotoxicity” (Eur J Med Chem, 2014).

A word on the IC50: it is the concentration that inhibits the measured activity by half. Lower therefore signals greater potency.

The test system of the first data set is YT. The data set is described as follows: Cytotoxicity against human YT cells assessed as dead cells at 1 uM after 24 hrs. It counts as functional.
Settings: not given
In short, it runs like this: (§1)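 Dienones added as DMSO solutions to cells in RPMI medium and incubated 24 h at 37°C. Cytotoxicity was scored as cell-membrane disruption by propidium iodide staining and expressed as percentage of dead cells, averaged over three independent experiments.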
With `COc1ccc(/C=C2\CN(C(=O)C(=O)N3C/C(=C\c4ccc(OC)cc4)C(=O)/C(=C/c4ccc(OC)cc4)C3)C/C(=C\c3ccc(OC)cc3)C2=O)cc1`, the Activity was found to be 5.8%.

Tested on in a further data set: not listed separately
The data set is described as follows: Cytotoxicity against human HuT-102 cells assessed as dead cells at 1 uM after 24 hrs. It is filed as functional.
Settings: not given
In short, it runs like this:
as §1
For `COc1ccc(/C=C2\CN(C(=O)C(=O)N3C/C(=C\c4ccc(OC)cc4)C(=O)/C(=C/c4ccc(OC)cc4)C3)C/C(=C\c3ccc(OC)cc3)C2=O)cc1`, the Activity came out at 6.7%.

The next data set has as its system HeLa. In words: Antiproliferative activity against human HeLa cells after 72 hrs by coulter counting analysis.
Settings: not given
It counts as functional, cell-based. Put shortly:
(§2)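 Cells exposed to a range of concentrations in RPMI 1640 at 37°C for 72 h. Surviving cells counted by Coulter counter. IC50 taken from concentration-response curves, mean ± SD of at least three independent experiments.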
In the case of `COc1ccc(/C=C2\CN(C(=O)C(=O)N3C/C(=C\c4ccc(OC)cc4)C(=O)/C(=C/c4ccc(OC)cc4)C3)C/C(=C\c3ccc(OC)cc3)C2=O)cc1`, the IC50 was found to be 59.9 µM.

Tested on in a further data set: not listed separately
The data set is described as follows: Cytotoxicity against human SupT1 cells assessed as dead cells at 1 uM after 24 hrs. It counts as functional, SUP-T1.
Settings: not given
In short, it runs like this: as §1
In the case of `COc1ccc(/C=C2\CN(C(=O)C(=O)N3C/C(=C\c4ccc(OC)cc4)C(=O)/C(=C/c4ccc(OC)cc4)C3)C/C(=C\c3ccc(OC)cc3)C2=O)cc1`, the Activity amounted to 15.2%.

The test system of the next data set is CCRF-CEM. In words: Antiproliferative activity against human CEM cells after 72 hrs by coulter counting analysis. It is filed as functional, cell-based.
Settings: not given
Put shortly: as §2
In turn, `COc1ccc(/C=C2\CN(C(=O)C(=O)N3C/C(=C\c4ccc(OC)cc4)C(=O)/C(=C/c4ccc(OC)cc4)C3)C/C(=C\c3ccc(OC)cc3)C2=O)cc1` returned an IC50 of 95.1 µM.

A further data set relates to MCF7. The data set is described as follows: Cytotoxicity against human MCF7 cells assessed as dead cells at 1 uM after 24 hrs. It counts as functional.
Settings: not given
In short, it runs like this: as §1
On to `COc1ccc(/C=C2\CN(C(=O)C(=O)N3C/C(=C\c4ccc(OC)cc4)C(=O)/C(=C/c4ccc(OC)cc4)C3)C/C(=C\c3ccc(OC)cc3)C2=O)cc1`, for which the Activity came to 16.2%.

The next data set has as its system BJAB. In words: Cytotoxicity against human BJAB cells assessed as dead cells at 1 uM after 24 hrs. It is filed as functional.
Settings: not given
Put shortly:
as §1
On to `COc1ccc(/C=C2\CN(C(=O)C(=O)N3C/C(=C\c4ccc(OC)cc4)C(=O)/C(=C/c4ccc(OC)cc4)C3)C/C(=C\c3ccc(OC)cc3)C2=O)cc1`, for which the Activity amounted to 45.8%.

The next data set concerns Raji. In words: Cytotoxicity against human Raji cells assessed as dead cells at 1 uM after 24 hrs. It is filed as functional.
Settings: not given
Put shortly: as §1
Take `COc1ccc(/C=C2\CN(C(=O)C(=O)N3C/C(=C\c4ccc(OC)cc4)C(=O)/C(=C/c4ccc(OC)cc4)C3)C/C(=C\c3ccc(OC)cc3)C2=O)cc1`: the Activity is 69.1%.

Tested on in a further data set: not listed separately
In words: Cytotoxicity against human MDA231 cells assessed as dead cells at 1 uM after 24 hrs. It counts as functional, MDA-MB-231.
Settings: not given
Put shortly: as §1
On to `COc1ccc(/C=C2\CN(C(=O)C(=O)N3C/C(=C\c4ccc(OC)cc4)C(=O)/C(=C/c4ccc(OC)cc4)C3)C/C(=C\c3ccc(OC)cc3)C2=O)cc1`, for which the Activity was 0.6%.

Tested on in a further data set: not listed separately
The data set is described as follows: Cytotoxicity against human MCF10A cells assessed as dead cells at 1 uM after 24 hrs. It counts as cell-based. The settings on record: mcf-10a. Put shortly: (§3)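 Compounds added from DMSO solutions to cells in medium (RPMI; DMEM for Hs-27 fibroblasts) and incubated 24 h at 37°C. Membrane disruption scored by propidium iodide uptake. Result is percentage of dead cells, average of three independent experiments.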
For `COc1ccc(/C=C2\CN(C(=O)C(=O)N3C/C(=C\c4ccc(OC)cc4)C(=O)/C(=C/c4ccc(OC)cc4)C3)C/C(=C\c3ccc(OC)cc3)C2=O)cc1`, the Activity is reported as 9.9%.

Tested on in another data set: not listed separately
In words: Antiproliferative activity against human Molt4/C8 cells after 72 hrs by coulter counting analysis. The following applies: MOLT-4, 72 h. It is filed as functional, cell-based. Put shortly: as §2
`COc1ccc(/C=C2\CN(C(=O)C(=O)N3C/C(=C\c4ccc(OC)cc4)C(=O)/C(=C/c4ccc(OC)cc4)C3)C/C(=C\c3ccc(OC)cc3)C2=O)cc1` came in with an IC50 of 33.1 µM.

Tested on in a further data set: not listed separately
In words: Cytotoxicity against human MOLT3 cells assessed as dead cells at 1 uM after 24 hrs. It counts as functional, MOLT-3.
Settings: not given
In short, it runs like this:
as §1
As to `COc1ccc(/C=C2\CN(C(=O)C(=O)N3C/C(=C\c4ccc(OC)cc4)C(=O)/C(=C/c4ccc(OC)cc4)C3)C/C(=C\c3ccc(OC)cc3)C2=O)cc1`, the Activity stood at 49.6%.

Tested on in another data set: not listed separately
The data set is described as follows: Cytotoxicity against human NALM6 cells assessed as dead cells at 1 uM after 24 hrs. It is filed as functional, NALM-6.
Settings: not given
In short, it runs like this:
as §1
Consider `COc1ccc(/C=C2\CN(C(=O)C(=O)N3C/C(=C\c4ccc(OC)cc4)C(=O)/C(=C/c4ccc(OC)cc4)C3)C/C(=C\c3ccc(OC)cc3)C2=O)cc1`, for which the Activity stood at 62.6%.

A further data set relates to CCRF-CEM. The data set is described as follows: Cytotoxicity against human CEM cells assessed as dead cells at 1 uM after 24 hrs. It counts as functional.
Settings: not given
In short, it runs like this: as §1
Regarding `COc1ccc(/C=C2\CN(C(=O)C(=O)N3C/C(=C\c4ccc(OC)cc4)C(=O)/C(=C/c4ccc(OC)cc4)C3)C/C(=C\c3ccc(OC)cc3)C2=O)cc1`, the Activity was 71.9%.

Tested on in a further data set: not listed separately
In words: Cytotoxicity against human 22Rvl cells assessed as dead cells at 1 uM after 24 hrs.
Settings: not given
It is filed as functional. Put shortly:
as §1
For `COc1ccc(/C=C2\CN(C(=O)C(=O)N3C/C(=C\c4ccc(OC)cc4)C(=O)/C(=C/c4ccc(OC)cc4)C3)C/C(=C\c3ccc(OC)cc3)C2=O)cc1`, the Activity was determined as 0%.

The test system of a further data set is L1210. The data set is described as follows: Antiproliferative activity against mouse L1210 cells after 72 hrs by coulter counting analysis. The following applies: L1210, 72 h. It is filed as functional, cell-based.
The compound `COc1ccc(/C=C2\CN(C(=O)C(=O)N3C/C(=C\c4ccc(OC)cc4)C(=O)/C(=C/c4ccc(OC)cc4)C3)C/C(=C\c3ccc(OC)cc3)C2=O)cc1` came in with an IC50 of 202 µM.

The test system of another data set is DU-145. In words: Cytotoxicity against human DU145 cells assessed as dead cells at 1 uM after 24 hrs. It counts as functional.
Settings: not given
In short, it runs like this:
as §1
For `COc1ccc(/C=C2\CN(C(=O)C(=O)N3C/C(=C\c4ccc(OC)cc4)C(=O)/C(=C/c4ccc(OC)cc4)C3)C/C(=C\c3ccc(OC)cc3)C2=O)cc1`, the Activity came out at 11.4%.

In a further data set the test system is Jurkat. The data set is described as follows: Cytotoxicity against human Jurkat cells assessed as dead cells at 1 uM after 24 hrs. It is filed as functional.
Settings: not given
In short, it runs like this:
as §1
As for `COc1ccc(/C=C2\CN(C(=O)C(=O)N3C/C(=C\c4ccc(OC)cc4)C(=O)/C(=C/c4ccc(OC)cc4)C3)C/C(=C\c3ccc(OC)cc3)C2=O)cc1`, the Activity is reported as 72%.

The test system of another data set is EL4. The data set is described as follows: Cytotoxicity against mouse EL4 cells assessed as dead cells at 1 uM after 24 hrs.
Settings: not given
It is filed as functional. Put shortly:
as §1
For `COc1ccc(/C=C2\CN(C(=O)C(=O)N3C/C(=C\c4ccc(OC)cc4)C(=O)/C(=C/c4ccc(OC)cc4)C3)C/C(=C\c3ccc(OC)cc3)C2=O)cc1`, the Activity worked out at 71.7%.

The test system of the next data set is HS27. The data set is described as follows: Cytotoxicity against human HS27 cells assessed as dead cells at 1 uM after 24 hrs. It is filed as cell-based. The settings on record: hs27, 24 h. Put shortly: as §3
As to `COc1ccc(/C=C2\CN(C(=O)C(=O)N3C/C(=C\c4ccc(OC)cc4)C(=O)/C(=C/c4ccc(OC)cc4)C3)C/C(=C\c3ccc(OC)cc3)C2=O)cc1`, the Activity came to 0.6%.

A further data set has as its system Ramos. In words: Cytotoxicity against human Ramos cells assessed as dead cells at 1 uM after 24 hrs. It is filed as functional.
Settings: not given
In short, it runs like this: as §1
As to `COc1ccc(/C=C2\CN(C(=O)C(=O)N3C/C(=C\c4ccc(OC)cc4)C(=O)/C(=C/c4ccc(OC)cc4)C3)C/C(=C\c3ccc(OC)cc3)C2=O)cc1`, the Activity came out at 53.7%.

The test system of the next data set is LAPC4. In words: Cytotoxicity against human LAPC4 cells assessed as dead cells at 1 uM after 24 hrs.
Settings: not given
It is filed as functional. Put shortly:
as §1
With `COc1ccc(/C=C2\CN(C(=O)C(=O)N3C/C(=C\c4ccc(OC)cc4)C(=O)/C(=C/c4ccc(OC)cc4)C3)C/C(=C\c3ccc(OC)cc3)C2=O)cc1`, the Activity is reported as 1.9%.

The next data set relates to HCC70. In words: Cytotoxicity against human HCC70 cells assessed as dead cells at 1 uM after 24 hrs. It counts as functional.
Settings: not given
Put shortly: as §1
Regarding `COc1ccc(/C=C2\CN(C(=O)C(=O)N3C/C(=C\c4ccc(OC)cc4)C(=O)/C(=C/c4ccc(OC)cc4)C3)C/C(=C\c3ccc(OC)cc3)C2=O)cc1`, the Activity is 14.7%.
